Assay results as given in article PMC6379907 (Advanced biosystems, 2018).
Read-outs that look alike come from different tables or passages of the source.

Legend:
fungal protease K = settings: cited from earlier work
chymotrypsin = settings: cited from earlier work
S. aureus USA300 [1] = test system: S. aureus USA300
S. aureus USA300 [2] = test: Membrane permeation, propidium iodide probe; assay type: cell-based, Staphylococcus aureus; settings: peptides at 3.1 μM; antibiotics at their MIC values
Method in brief: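 Serially diluted test compound was combined with propidium iodide (20 μM) and bacteria in TSB at final OD600 ~0.1. Incubated at 37°C with shaking at 100 rpm. Fluorescence (ex 584 nm, em 620 nm) was read every 5 min for 2 h. Each condition was run in duplicate.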

[3] = S. aureus USA300, MIC values used in Figure 9B

Compound | resistance to fungal protease K (fungal protease K) | resistance to chymotrypsin (chymotrypsin) | MIC of antibiotics (S. aureus USA300 [1]; [3]) | membrane permeation of S. aureus USA300 (PI fluorescence) (S. aureus USA300 [2]) | MIC of antibiotics (S. aureus USA300 [1]; USA300, 20 h)
GF-17: synthetic peptide of LL-37 residues 17–32 plus an extra N-terminal glycine (FKRIVQRIKDFLRNLV; extra N-terminal glycine) | but not GF-17, is resistant | but not GF-17, is resistant |  |  | 
CO[C@H]1/C=C/O[C@@]2(C)Oc3c(C)c(O)c4c(O)c(cc(O)c4c3C2=O)NC(=O)/C(C)=C\C=C\[C@H](C)[C@H](O)[C@@H](C)[C@@H](O)[C@@H](C)[C@H](OC(C)=O)[C@@H]1C [rifamycin] |  |  | 0.2 µM | no membrane permeation | 
CCCCCCCCCC(=O)N[C@@H](Cc1c[nH]c2ccccc12)C(=O)N[C@H](CC(N)=O)C(=O)N[C@@H](CC(=O)O)C(=O)N[C@@H]1C(=O)NCC(=O)N[C@@H](CCCN)C(=O)N[C@@H](CC(=O)O)C(=O)N[C@H](C)C(=O)N[C@@H](CC(=O)O)C(=O)NCC(=O)N[C@H](CO)C(=O)N[C@@H]([C@H](C)CC(=O)O)C(=O)N[C@@H](CC(=O)c2ccccc2N)C(=O)O[C@@H]1C [daptomycin] |  |  |  |  | 0.78 µM
CN[C@H](CC(C)C)C(=O)N[C@H]1C(=O)N[C@@H](CC(N)=O)C(=O)N[C@H]2C(=O)N[C@H]3C(=O)N[C@H](C(=O)N[C@H](C(=O)O)c4cc(O)cc(O)c4-c4cc3ccc4O)[C@H](O)c3ccc(c(Cl)c3)Oc3cc2cc(c3O[C@@H]2O[C@H](CO)[C@@H](O)[C@H](O)[C@H]2O[C@H]2C[C@](C)(N)[C@H](O)[C@H](C)O2)Oc2ccc(cc2Cl)[C@H]1O [vancomycin] |  |  | 0.78 µM | no membrane permeation | 
